Measured values as given in ChEMBL document CHEMBL1130396, “Angiotensin analogues palmitoylated in positions 1 and 4” (J Med Chem, 1997).
Where a SMILES comes first, the peptide text is derived from it. [ ]: non-standard residue; d: D form. The star is where a group is joined. X1 = CCCCCCCCCCCCCCCC(=O)OCCC(=O)*; Palmitoyl = CCCCCCCCCCCCCCCC(=O)*; X2 = CCCCCCCCCCCCCCCCCC*; Sar = CNCC(=O)O

Tests used:
[1] = organism: Oryctolagus cuniculus; experiment: Negative log of the dose of agonist that produces half-maximal contraction on rabbit aorta; format: functional
How it was run: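 New Zealand rabbit thoracic aorta rings (5 mm) were held in oxygenated Krebs, pH 7.4, at 37 °C under 2 g tension and equilibrated for 90 min. Isometric contractions were recorded. Cumulative dose-response curves (5 × 10^-11–10^-5 M) were expressed as % of maximal Ang stimulation, and pD2 was taken as the negative log of the dose giving half-maximal contraction. At least three evaluations were done.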

[2] = target: T1, Type-1 angiotensin II receptor (Bos taurus, UniProt P25104); experiment: Dissociation constant for [125 I] Ang binding to type 1 Angiotensin II receptor of bovine adrenocortical membranes
T1 sequence (P25104 whole entry): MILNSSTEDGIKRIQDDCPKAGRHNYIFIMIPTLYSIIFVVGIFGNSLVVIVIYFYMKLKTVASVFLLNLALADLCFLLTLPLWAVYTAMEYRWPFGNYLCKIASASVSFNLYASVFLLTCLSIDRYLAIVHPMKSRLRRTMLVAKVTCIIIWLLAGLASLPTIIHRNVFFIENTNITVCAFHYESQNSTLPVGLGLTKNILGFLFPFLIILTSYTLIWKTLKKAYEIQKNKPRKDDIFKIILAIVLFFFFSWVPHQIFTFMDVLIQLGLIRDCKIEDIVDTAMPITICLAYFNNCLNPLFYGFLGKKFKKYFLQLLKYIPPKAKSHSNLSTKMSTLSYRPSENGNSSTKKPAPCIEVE

[3] = target: T2, Type-1 angiotensin II receptor (Bos taurus) (UniProt P25104); experiment: Relative affinity for type 1 Angiotensin II receptor of bovine adrenocortical membranes compared to angiotensin
T2 sequence (whole entry): T1 sequence (P25104 whole entry)
How it was run: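 Bovine adrenocortical membranes were incubated in 25 mM Tris/HCl (100 mM NaCl, 5 mM MgCl2, 0.2% BSA, pH 7.4) with peptide across 5 × 10^-11–10^-5 M and 30 pM [125I]Ang (final) for 45 min at 22 °C. Bound radioactivity was filtered and gamma-counted, with nonspecific binding defined by 1 µM Ang. […] At least three experiments were run in duplicate.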

[4] = target: T3, Type-1 angiotensin II receptor (Oryctolagus cuniculus, UniProt P34976); experiment: Negative log of the dose of antagonist (compound) that reduces response of a double dose of […] to that of a single dose, on rabbit aorta; format: functional, tissue-based; settings: for Kb: read-out: pA2 (converted)
T3 sequence (P34976 whole entry): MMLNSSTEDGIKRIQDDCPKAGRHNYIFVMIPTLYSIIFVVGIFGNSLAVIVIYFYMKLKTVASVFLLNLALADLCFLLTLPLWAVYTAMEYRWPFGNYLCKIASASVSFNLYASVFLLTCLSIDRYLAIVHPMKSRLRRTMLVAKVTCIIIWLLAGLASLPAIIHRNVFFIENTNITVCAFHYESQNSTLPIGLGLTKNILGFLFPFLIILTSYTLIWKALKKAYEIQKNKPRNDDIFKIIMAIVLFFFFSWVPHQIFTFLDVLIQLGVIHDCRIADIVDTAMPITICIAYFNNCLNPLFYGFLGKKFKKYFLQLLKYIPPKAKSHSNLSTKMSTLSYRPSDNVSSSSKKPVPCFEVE
How it was run: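 Rabbit thoracic aorta rings in oxygenated Krebs, pH 7.4, at 37 °C under 2 g tension were preincubated 10 min with single antagonist concentrations. Ang concentration-response curves were then run with and without antagonist. pA2 came from Schild plot, or was estimated from lower doses for long-acting analogues. Duration was followed by Ang curves at 30 min, 1.5 h and 3 h, washing every 20 min. At least three evaluations were done.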

[5] = target: T4, Type-1 angiotensin II receptor (Oryctolagus cuniculus) (UniProt P34976); experiment: Relative affinity compared to the affinity of angiotensin II(Ang=100%) for Angiotensin II receptor, type 1 on rabbit aorta; format: tissue-based
T4 sequence (whole entry): T3 sequence (P34976 whole entry)

Structure (SMILES)	Kd [2] [µM]	RA [3]	pD2 [1]	also measured
CCCCCCCCCCCCCCCC(=O)Oc1ccc(C[C@H](NC(=O)[C@@H](NC(=O)[C@H](CCCN=C(N)N)NC(=O)CNC)C(C)C)C(=O)N[C@H](C(=O)N[C@@H](Cc2c[nH]cn2)C(=O)N2CCC[C@H]2C(=O)N[C@@H](Cc2ccccc2)C(=O)O)C(C)C)cc1 [listing 1 of 2 here]	–	–	7.61	–
CCCCCCCCCCCCCCCC(=O)OC[C@H](NC(C)=O)C(=O)N[C@@H](CCCNC(=N)N)C(=O)N[C@H](C(=O)N[C@@H](Cc1ccc(O)cc1)C(=O)N[C@H](C(=O)N[C@@H](Cc1cnc[nH]1)C(=O)N1CCC[C@H]1C(=O)N[C@@H](Cc1ccccc1)C(=O)O)C(C)C)C(C)C (Ac-S(Palmitoyl)RVYVHPF-OH)	0.49	–	–	–
CCCCCCCCCCCCCCCC(=O)Oc1ccc(C[C@H](NC(=O)[C@@H](NC(=O)[C@H](CCCN=C(N)N)NC(=O)CNC)C(C)C)C(=O)N[C@H](C(=O)N[C@@H](Cc2c[nH]cn2)C(=O)N2CCC[C@H]2C(=O)N[C@H](Cc2ccccc2)C(=O)O)C(C)C)cc1	–	162	–	–
CC(=O)N[C@@H](CO)C(=O)N[C@@H](CCCN=C(N)N)C(=O)N[C@H](C(=O)N[C@@H](Cc1ccc(O)cc1)C(=O)N[C@H](C(=O)N[C@@H](Cc1c[nH]cn1)C(=O)N1CCC[C@H]1C(=O)N[C@@H](Cc1ccccc1)C(=O)O)C(C)C)C(C)C (Ac-SRVYVHPF-OH)	0.0178	32.4	7.54	RA [5]: 16.2
CNCC(=O)N[C@@H](CCCN=C(N)N)C(=O)N[C@H](C(=O)N[C@@H](Cc1ccc(O)cc1)C(=O)N[C@H](C(=O)N[C@@H](Cc1c[nH]cn1)C(=O)N1CCC[C@H]1C(=O)N[C@@H](Cc1ccccc1)C(=O)O)C(C)C)C(C)C	–	–	8.57	–
CNCC(=O)N[C@@H](CCCNC(=N)N)C(=O)N[C@H](C(=O)N[C@@H](Cc1ccc(O)cc1)C(=O)N[C@H](C(=O)N[C@@H](Cc1cnc[nH]1)C(=O)N1CCC[C@H]1C(=O)N[C@H](Cc1ccc2ccccc2c1)C(=O)O)C(C)C)C(C)C	0.0166	–	–	Kb [4]: 0.00794 µM
CC(C)[C@H](NC(=O)[C@H](CCCNC(=N)N)NC(=O)[C@@H](N)CO)C(=O)N[C@@H](Cc1ccc(O)cc1)C(=O)N[C@H](C(=O)N[C@@H](Cc1cnc[nH]1)C(=O)N1CCC[C@H]1C(=O)N[C@@H](Cc1ccccc1)C(=O)O)C(C)C (H-SRVYVHPF-OH)	0.00759	–	–	–
CC(C)[C@H](NC(=O)[C@H](CCCN=C(N)N)NC(=O)CCO)C(=O)N[C@@H](Cc1ccc(O)cc1)C(=O)N[C@H](C(=O)N[C@@H](Cc1c[nH]cn1)C(=O)N1CCC[C@H]1C(=O)N[C@@H](Cc1ccccc1)C(=O)O)C(C)C	0.105	5.53	7.23	RA [5]: 7.95
CCCCCCCCCCCCCCCC(=O)OCCC(=O)N[C@@H](CCCN=C(N)N)C(=O)N[C@H](C(=O)N[C@@H](Cc1ccc(O)cc1)C(=O)N[C@H](C(=O)N[C@@H](Cc1c[nH]cn1)C(=O)N1CCC[C@H]1C(=O)N[C@@H](Cc1ccccc1)C(=O)O)C(C)C)C(C)C (X1-RVYVHPF-OH)	2.75	0.21	5.46	RA [5]: 0.13
CNCC(=O)N[C@@H](CCCN=C(N)N)C(=O)N[C@H](C(=O)N[C@@H](Cc1ccc(O)cc1)C(=O)N[C@H](C(=O)N[C@@H](Cc1c[nH]cn1)C(=O)N1CCC[C@H]1C(=O)N[C@H](Cc1ccc2ccccc2c1)C(=O)O)C(C)C)C(C)C	–	34.7	–	–
CC(C)[C@H](NC(=O)[C@H](CCCN=C(N)N)NC(=O)CCO)C(=O)N[C@@H](Cc1ccc(O)cc1)C(=O)N[C@H](C(=O)N[C@@H](Cc1c[nH]cn1)C(=O)N1CCC[C@H]1C(=O)N[C@H](Cc1ccccc1)C(=O)O)C(C)C	6.46	0.09	–	Kb [4]: 4.9 µM

The next lines start with results.

Kd [2] [µM]	RA [3]	Structure (SMILES)	pD2 [1]	also measured
–	0.21	CCCCCCCCCCCCCCCC(=O)OC[C@H](NC(C)=O)C(=O)N[C@@H](CCCN=C(N)N)C(=O)N[C@H](C(=O)N[C@@H](Cc1ccc(O)cc1)C(=O)N[C@H](C(=O)N[C@@H](Cc1c[nH]cn1)C(=O)N1CCC[C@H]1C(=O)N[C@H](Cc1cccc2ccccc12)C(=O)O)C(C)C)C(C)C	–	pKd [2]: 5.65; pA2 [4]: < 5.5
–	407	CNCC(=O)N[C@@H](CCCN=C(N)N)C(=O)N[C@H](C(=O)N[C@@H](Cc1ccc(O)cc1)C(=O)N[C@H](C(=O)N[C@@H](Cc1c[nH]cn1)C(=O)N1CCC[C@H]1C(=O)N[C@H](Cc1ccccc1)C(=O)O)C(C)C)C(C)C	–	RA [5]: 174
–	1.78	CC(=O)N[C@@H](CO)C(=O)N[C@@H](CCCN=C(N)N)C(=O)N[C@H](C(=O)N[C@@H](Cc1ccc(O)cc1)C(=O)N[C@H](C(=O)N[C@@H](Cc1c[nH]cn1)C(=O)N1CCC[C@H]1C(=O)N[C@H](Cc1cccc2ccccc12)C(=O)O)C(C)C)C(C)C	–	pKd [2]: 6.49; pA2 [4]: 6.99
–	75.8	CC(C)[C@H](NC(=O)[C@H](CCCN=C(N)N)NC(=O)[C@@H](N)CO)C(=O)N[C@@H](Cc1ccc(O)cc1)C(=O)N[C@H](C(=O)N[C@@H](Cc1c[nH]cn1)C(=O)N1CCC[C@H]1C(=O)N[C@@H](Cc1ccccc1)C(=O)O)C(C)C (H-SRVYVHPF-OH)	7.68	RA [5]: 22.4
–	2.57	CCCCCCCCCCCCCCCC(=O)Oc1ccc(C[C@H](NC(=O)[C@@H](NC(=O)[C@H](CCCN=C(N)N)NC(=O)CNC)C(C)C)C(=O)N[C@H](C(=O)N[C@@H](Cc2c[nH]cn2)C(=O)N2CCC[C@H]2C(=O)N[C@H](Cc2ccc3ccccc3c2)C(=O)O)C(C)C)cc1	–	–
–	1.17	CCCCCCCCCCCCCCCC(=O)OC[C@H](NC(C)=O)C(=O)N[C@@H](CCCN=C(N)N)C(=O)N[C@H](C(=O)N[C@@H](Cc1ccc(O)cc1)C(=O)N[C@H](C(=O)N[C@@H](Cc1c[nH]cn1)C(=O)N1CCC[C@H]1C(=O)N[C@@H](Cc1ccccc1)C(=O)O)C(C)C)C(C)C (Ac-S(Palmitoyl)RVYVHPF-OH)	<5.5	–
0.224	–	CCCCCCCCCCCCCCCC(=O)Oc1ccc(C[C@H](NC(=O)[C@@H](NC(=O)[C@H](CCCNC(=N)N)NC(=O)CNC)C(C)C)C(=O)N[C@H](C(=O)N[C@@H](Cc2cnc[nH]2)C(=O)N2CCC[C@H]2C(=O)N[C@H](Cc2ccc3ccccc3c2)C(=O)O)C(C)C)cc1	–	Kb [4]: 0.102 µM
–	100	CC[C@H](C)[C@H](NC(=O)[C@H](Cc1ccc(O)cc1)NC(=O)[C@@H](NC(=O)[C@H](CCCNC(=N)N)NC(=O)[C@@H](N)CC(=O)O)C(C)C)C(=O)N[C@@H](Cc1cnc[nH]1)C(=O)N1CCC[C@H]1C(=O)N[C@@H](Cc1ccccc1)C(=O)O [ANGIOTENSIN II]	8.33	RA [5]: 100
0.00355	–	CCCCCCCCCCCCCCCC(=O)Oc1ccc(C[C@H](NC(=O)[C@@H](NC(=O)[C@H](CCCN=C(N)N)NC(=O)CNC)C(C)C)C(=O)N[C@H](C(=O)N[C@@H](Cc2c[nH]cn2)C(=O)N2CCC[C@H]2C(=O)N[C@@H](Cc2ccccc2)C(=O)O)C(C)C)cc1 [listing 2 of 2 here]	–	Kb [4]: 0.0363 µM
1.55	–	CCCCCCCCCCCCCCCCCCOc1ccc(C[C@H](NC(=O)[C@@H](NC(=O)[C@H](CCCNC(=N)N)NC(=O)CNC)C(C)C)C(=O)N[C@H](C(=O)N[C@@H](Cc2cnc[nH]2)C(=O)N2CCC[C@H]2C(=O)N[C@@H](Cc2ccccc2)C(=O)O)C(C)C)cc1 (H-[Sar]RVY(X2)VHPF-OH)	–	–
